Active and inactive are the calls of the source. The calls are words filed in the database; no cut-off is given here.
Key:
[1] = tested on: Hemoglobin HbA (Homo sapiens), P69905+P68871 [E7V]; assay: (§1) Induction of R-state stabilization of Hb betaGlu6Val mutant in sickle disease patient purified HbS/HbA mixture assessed as change from baseline of partial pressure of O2 at which HbS is 50% saturated with O2 at 30 uM preincubated for 45 mins followed by oxygenation for 10 mins and subsequent deoxygenation by hemoximetry relative to control
Method in brief: (§2)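 Oxygen equilibrium curves were run on a Hemox Analyzer using Hb purified from sickle disease blood (an HbA/HbS mixture) at 25 μM. Compound was tested at 30 μM, or at 500 μM where noted. The read-out was the % change from baseline in the pO2 at which HbS is 50% saturated (Δp50).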

[2] = tested on: Hemoglobin HbA (Homo sapiens), P69905+P68871 [E7V]; assay: (§3) Induction of R-state stabilization of Hb betaGlu6Val mutant in sickle cell disease transfused human whole blood assessed as change from baseline of partial pressure of O2 at which HbS is 50% saturated with O2 at 1 mM preincubated for 45 mins followed by 20 mins oxygenation/deoxygenation cycle by hemoximetry relative to control
Method in brief: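 Whole blood from transfused SCD subjects, at 20% hematocrit (Hb 1 mM), was run with compound at 1 mM. Oxygen equilibrium curves were measured by hemoximetry. The value is the % change from baseline in the pO2 giving 50% O2 saturation (Δp50).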

Homo sapiens = species on record: Homo sapiens; assay: Induction of R-state stabilization of sickle cell Hb betaGlu6Val mutant purified from sickle cell patient assessed as inhibition of KH2PO4-induced polymerization by measuring change from baseline of delay time for onset of polymerization at 75 uM preincubated for 1 hr followed by deoxygenation for …; set-up: scale not given: the % may be the effect or the level left
Blood = assay: Half life in Sprague-Dawley rat blood at 7.2 to 120 mg/kg, po by LC-MS/MS analysis; type: ADME, organism-based; settings: in vivo
Rattus norvegicus = assay: Dose normalized AUC (0 to infinity) in Sprague-Dawley rat at 7.2 to 120 mg/kg, po by LC-MS/MS analysis; type: ADME, organism-based; settings: in vivo
Method in brief: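 Rat oral PK: AUC(0–∞) divided by the oral dose, expressed as (ng·h/mL)/(mg/kg).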

[3] = Ratio of drug level in Sprague-Dawley rat RBC to plasma at 7.2 to 120 mg/kg, po by LC-MS/MS analysis; type: ADME, organism-based; settings: red blood cells (RBC) / plasma
[4] = Oral bioavailability in Sprague-Dawley rat at 7.2 to 120 mg/kg by LC-MS/MS analysis; type: ADME, organism-based; settings: in vivo
[5] = Oral bioavailability in dog; type: ADME, organism-based, Canis lupus familiaris; settings: in vivo
[6] = Oral bioavailability in monkey; type: ADME, organism-based, Macaca mulatta; settings: rhesus monkey, in vivo
[7] = Half life in Sprague-Dawley rat plasma at 7.2 to 120 mg/kg, po by LC-MS/MS analysis; type: ADME, organism-based
[8] = Half life in dog blood; type: ADME, tissue-based, Canis lupus familiaris
[9] = Half life in dog plasma; type: ADME, cell-free, Canis lupus familiaris
[10] = Half life in monkey blood; type: ADME, tissue-based, Macaca mulatta; settings: rhesus monkey
[11] = Half life in monkey plasma; type: ADME, cell-free, Macaca mulatta; settings: rhesus monkey
Cytochrome P450 1A2 = target: T1, Cytochrome P450 1A2 (Homo sapiens, UniProt P05177); assay: Inhibition of CYP1A2 in human liver microsomes using phenacetin as substrate after 5 to 15 mins; type: ADME
T1 sequence (P05177 whole entry): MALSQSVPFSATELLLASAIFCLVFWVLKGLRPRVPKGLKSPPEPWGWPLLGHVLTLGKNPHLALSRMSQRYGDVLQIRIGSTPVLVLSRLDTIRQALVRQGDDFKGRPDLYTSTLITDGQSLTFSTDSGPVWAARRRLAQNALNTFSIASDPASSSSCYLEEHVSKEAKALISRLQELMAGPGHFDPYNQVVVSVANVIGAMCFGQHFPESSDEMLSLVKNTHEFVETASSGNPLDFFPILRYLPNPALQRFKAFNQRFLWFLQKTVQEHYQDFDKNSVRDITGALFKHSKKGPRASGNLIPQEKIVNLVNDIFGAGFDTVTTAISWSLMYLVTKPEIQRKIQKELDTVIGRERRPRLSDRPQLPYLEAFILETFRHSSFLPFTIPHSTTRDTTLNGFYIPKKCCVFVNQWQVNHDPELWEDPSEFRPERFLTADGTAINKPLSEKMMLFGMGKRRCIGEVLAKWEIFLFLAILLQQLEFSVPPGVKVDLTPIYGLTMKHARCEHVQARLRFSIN
Method in brief: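 Pooled human liver microsomes incubated with phenacetin as the CYP1A2-specific probe substrate across a range of test-compound concentrations. IC50 derived from inhibition of probe metabolism.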

Cytochrome P450 2C8 = target: T2, Cytochrome P450 2C8 (Homo sapiens, UniProt P10632); assay: Inhibition of CYP2C8 in human liver microsomes using paclitaxel as substrate after 5 to 15 mins; type: ADME
T2 sequence (P10632 whole entry): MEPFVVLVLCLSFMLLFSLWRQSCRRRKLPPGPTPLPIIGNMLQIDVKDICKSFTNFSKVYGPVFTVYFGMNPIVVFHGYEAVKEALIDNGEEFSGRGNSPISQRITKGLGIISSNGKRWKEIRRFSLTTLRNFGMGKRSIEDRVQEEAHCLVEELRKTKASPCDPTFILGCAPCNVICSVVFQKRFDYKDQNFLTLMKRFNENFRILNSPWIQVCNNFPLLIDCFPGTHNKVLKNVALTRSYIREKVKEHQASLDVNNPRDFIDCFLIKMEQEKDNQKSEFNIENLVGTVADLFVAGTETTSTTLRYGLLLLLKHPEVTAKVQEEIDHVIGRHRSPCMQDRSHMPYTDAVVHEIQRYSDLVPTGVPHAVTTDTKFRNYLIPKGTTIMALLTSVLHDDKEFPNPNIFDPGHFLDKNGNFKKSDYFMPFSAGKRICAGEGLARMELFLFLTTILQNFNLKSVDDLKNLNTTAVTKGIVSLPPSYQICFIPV

Cytochrome P450 2C9 = Cytochrome P450 2C9 (Homo sapiens, UniProt P11712); assay: Inhibition of CYP2C9 in human liver microsomes using tolbutamide as substrate after 5 to 15 mins
Sequence of Cytochrome P450 2C9 (P11712 whole entry): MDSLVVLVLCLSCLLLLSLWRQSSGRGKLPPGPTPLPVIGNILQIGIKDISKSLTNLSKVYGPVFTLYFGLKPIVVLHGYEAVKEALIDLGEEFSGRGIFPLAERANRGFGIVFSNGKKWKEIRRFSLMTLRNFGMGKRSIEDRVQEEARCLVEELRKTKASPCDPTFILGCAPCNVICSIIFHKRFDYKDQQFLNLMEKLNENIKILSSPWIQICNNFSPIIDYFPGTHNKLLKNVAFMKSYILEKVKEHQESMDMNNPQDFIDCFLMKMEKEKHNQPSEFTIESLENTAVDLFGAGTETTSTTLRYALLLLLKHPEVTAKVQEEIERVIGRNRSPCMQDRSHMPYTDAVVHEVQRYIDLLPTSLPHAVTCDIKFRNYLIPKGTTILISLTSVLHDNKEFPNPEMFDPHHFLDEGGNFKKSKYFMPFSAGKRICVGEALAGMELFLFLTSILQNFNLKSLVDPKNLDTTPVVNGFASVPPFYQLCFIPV

Cytochrome P450 2C19 [12] = target: T3, Cytochrome P450 2C19 (Homo sapiens, UniProt P33261); assay: Inhibition of CYP2C19 in human liver microsomes using S-Mephentoin as substrate after 5 to 15 mins; type: ADME
T3 sequence (P33261 whole entry): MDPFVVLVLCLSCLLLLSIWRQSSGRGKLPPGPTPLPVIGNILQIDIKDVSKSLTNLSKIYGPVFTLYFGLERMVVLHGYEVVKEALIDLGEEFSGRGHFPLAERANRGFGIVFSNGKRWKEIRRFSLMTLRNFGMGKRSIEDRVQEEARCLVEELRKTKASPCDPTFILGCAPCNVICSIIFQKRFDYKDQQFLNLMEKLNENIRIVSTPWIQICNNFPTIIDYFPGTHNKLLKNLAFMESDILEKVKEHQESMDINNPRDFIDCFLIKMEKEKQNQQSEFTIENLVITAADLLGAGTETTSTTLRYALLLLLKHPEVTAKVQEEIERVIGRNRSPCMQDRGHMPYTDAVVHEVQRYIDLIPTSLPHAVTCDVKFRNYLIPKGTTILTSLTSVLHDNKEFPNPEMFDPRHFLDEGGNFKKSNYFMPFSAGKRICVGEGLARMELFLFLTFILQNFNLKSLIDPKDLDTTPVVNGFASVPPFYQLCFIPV
Method in brief: (§4)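 Pooled human liver microsomes were incubated with isozyme-specific probe substrates: S-mephenytoin for CYP2C19 and bufuralol for CYP2D6.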

Cytochrome P450 2D6 = Cytochrome P450 2D6 (Homo sapiens, UniProt P10635); assay: Inhibition of CYP2D6 in human liver microsomes using bufuralol as substrate after 5 to 15 mins; type: ADME; method in brief: as §4
Sequence of Cytochrome P450 2D6 (P10635 whole entry): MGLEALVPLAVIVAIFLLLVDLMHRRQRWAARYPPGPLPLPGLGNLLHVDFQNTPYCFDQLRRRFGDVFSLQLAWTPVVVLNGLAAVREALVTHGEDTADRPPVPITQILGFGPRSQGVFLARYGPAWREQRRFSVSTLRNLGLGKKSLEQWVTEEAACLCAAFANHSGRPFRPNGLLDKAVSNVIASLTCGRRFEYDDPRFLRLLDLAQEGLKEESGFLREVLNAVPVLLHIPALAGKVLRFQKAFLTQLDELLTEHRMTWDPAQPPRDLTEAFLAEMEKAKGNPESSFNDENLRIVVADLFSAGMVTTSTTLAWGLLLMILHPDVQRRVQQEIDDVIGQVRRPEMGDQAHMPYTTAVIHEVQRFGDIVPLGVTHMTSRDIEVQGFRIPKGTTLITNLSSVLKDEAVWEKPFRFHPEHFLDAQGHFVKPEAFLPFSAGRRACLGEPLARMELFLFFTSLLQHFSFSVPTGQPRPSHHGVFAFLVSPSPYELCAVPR

Cytochrome P450 3A4 [13] = target: T4, Cytochrome P450 3A4 (Homo sapiens, UniProt P08684); assay: Inhibition of CYP3A4 using in human liver microsomes using midazolam as substrate after 5 to 15 mins; type: ADME
T4 sequence (P08684 whole entry): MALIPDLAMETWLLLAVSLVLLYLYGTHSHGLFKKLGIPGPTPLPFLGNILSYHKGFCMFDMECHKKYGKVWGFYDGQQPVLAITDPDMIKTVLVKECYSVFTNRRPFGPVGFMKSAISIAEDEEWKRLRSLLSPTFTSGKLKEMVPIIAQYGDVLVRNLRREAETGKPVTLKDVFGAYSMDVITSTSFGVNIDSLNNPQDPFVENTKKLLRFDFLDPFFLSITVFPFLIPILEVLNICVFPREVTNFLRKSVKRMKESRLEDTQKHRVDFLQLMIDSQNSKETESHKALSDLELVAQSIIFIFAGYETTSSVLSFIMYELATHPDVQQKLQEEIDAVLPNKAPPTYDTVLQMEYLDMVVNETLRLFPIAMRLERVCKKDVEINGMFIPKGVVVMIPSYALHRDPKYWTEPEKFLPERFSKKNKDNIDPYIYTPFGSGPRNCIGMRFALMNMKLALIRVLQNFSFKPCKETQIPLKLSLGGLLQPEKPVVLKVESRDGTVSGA
Method in brief: (§5)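 CYP3A4 inhibition was measured in pooled human liver microsomes using an isozyme-specific probe substrate: midazolam for line 1 and testosterone for line 2.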

Cytochrome P450 3A4 [14] = target: T4, Cytochrome P450 3A4; assay: Inhibition of CYP3A4 using in human liver microsomes using testosterone as substrate after 5 to 15 mins; type: ADME; method in brief: as §5
[15] = tested on: Hemoglobin HbA (Homo sapiens), P69905+P68871 [E7V]; assay: as §1, with “500” for “30”; method in brief: as §2
Cytochrome P450 2C19 [16] = target: T3, Cytochrome P450 2C19; assay: Time dependent inhibition of CYP2C19 in human liver microsomes using S-Mephentoin as substrate; type: ADME
Cytochrome P450 3A4 [17] = target: T4, Cytochrome P450 3A4; assay: Time dependent inhibition of CYP3A4 using in human liver microsomes using midazolam as substrate; type: ADME
Cytochrome P450 3A4 [18] = target: T4, Cytochrome P450 3A4; assay: Time dependent inhibition of CYP3A4 using in human liver microsomes using testosterone as substrate; type: ADME
[19] = tested on: Hemoglobin HbA (Homo sapiens), P69905+P68871 [E7V]; assay: as §1, with “100” for “30”, “20” for “oxygenation for 10”, “oxygenation/deoxygenation cycle” for “and subsequent deoxygenation”
[20] = tested on: Hemoglobin HbA (Homo sapiens), P69905+P68871 [E7V]; assay: as §3, with “sickle” for “sickle cell”, “patient purified HbS/HbA mixture” for “transfused human whole blood”, “5” for “1”

For `COc1cc(C=O)c(OCc2nccc3ccccc23)cn1`, the Activity [1] was 40.2%.

In the case of `COc1cc(C=O)c(OCc2cccnc2-c2[nH]ncc2C)cn1`, the Activity [1] is reported as 51.7%, the Activity [2] is reported as 43.1% and the Activity (Homo sapiens) is reported as 64.5%.

`COc1cc(C=O)c(OCc2cc(-c3cn[nH]c3)cn3ccnc23)cn1` gave an Activity [1] of 28.2%.

In the case of `COc1cc(C=O)c(OCc2cccn3cncc23)cn1`, the Activity [1] is reported as 37.9%.

Compound `COc1cncc(OCc2cccnc2-c2ccnn2C(C)C)c1C=O` has an Activity [1] of 54.5%, an Activity [2] of 55% and an Activity (Homo sapiens) of 131%. It also gave a t1/2 (Blood) of 2.5 h and an AUC/dose (Rattus norvegicus) of 36.4 ng·h/mL/mg/kg.

Work on `COc1cc(C=O)c(OCc2cncc(-c3nnn[nH]3)c2)cn1` yielded an Activity [1] of 21.9%.

With `COc1cc(C=O)c(OCc2cccnc2-c2ccn[nH]2)cn1` the Activity [1] was 40.2% and the Activity [2] was 19.2%.

Work on `COc1cc(C=O)c(OCc2cccnc2-c2ccnn2C(C)C)cn1` yielded an Activity [1] of 66.2%, an Activity [2] of 66.9% and an Activity (Homo sapiens) of 115%. It also gave a t1/2 (Blood) of 2.7 h, a Kp [3] of 38 and an AUC/dose (Rattus norvegicus) of 20.6 ng·h/mL/mg/kg.

Compound `CC(C)n1nccc1-c1ncccc1COc1cccc(O)c1C=O` [VOXELOTOR] has an Activity [1] of 72.1%, an Activity [2] of 79.8% and an Activity (Homo sapiens) of 206%. For the same compound, the t1/2 (Blood) was 19.1 h, the bioavailability [4] was 60% and the bioavailability [5] was 37%. It also gave a bioavailability [6] of 36%, a half-life [7] of 20 h and a half-life [8] of 20 h. For the same compound, the half-life [9] was 20 h, the half-life [10] was 20 h and the half-life [11] was 20 h. For the same compound, the Kp [3] was 150, the IC50 (Cytochrome P450 1A2) was 58.6 µM and the IC50 (Cytochrome P450 2C8) was 7.9 µM. For the same compound, the IC50 (Cytochrome P450 2C9) was 8.5 µM, the IC50 (Cytochrome P450 2C19 [12]) was 20 µM and the IC50 (Cytochrome P450 2D6) was 148 µM. It also gave an IC50 (Cytochrome P450 3A4 [13]) of 81.9 µM, an IC50 (Cytochrome P450 3A4 [14]) of 12.5 µM and an Activity [15] of 2.6%. For the same compound, the TDI (Cytochrome P450 2C19 [16]) was “Not Active”, the AUC/dose (Rattus norvegicus) was 326806 ng·h/mL/mg/kg and the TDI (Cytochrome P450 3A4 [17]) was “Not Active”. For the same compound, the TDI (Cytochrome P450 3A4 [18]) was “Not Active”.

`CC(C)n1nccc1-c1ncccc1COc1cnc(OC(F)F)cc1C=O` showed an Activity [1] of 43.1%, an Activity [2] of 49.7% and an Activity (Homo sapiens) of 73.1%.

`COc1cc(C=O)c(OCc2cccn3c(C)nnc23)cn1` gave an Activity [1] of 42.2%.

`COc1cc(C=O)c(OCc2cccc3ncccc23)cn1` showed an Activity [1] of 36%.

With `COc1ccc(OCc2cccnc2)c(C=O)c1` the Activity [1] was 34% and the Activity [19] was “Active”.

In the case of `COc1ccc(OCc2cccn3ccnc23)c(C=O)c1`, the Activity [1] is reported as 33% and the Activity [19] is reported as “Active”.

Compound `COc1cc(C=O)c(OCc2cccnc2-c2ccnn2CCO)cn1` has an Activity [1] of 32.7%, an Activity [2] of 64.7% and an Activity (Homo sapiens) of 105%.

`CC(C)n1nccc1-c1ncccc1COc1cccc(F)c1C=O` gave an Activity [1] of 67.8%, an Activity [2] of 72.8% and an Activity (Homo sapiens) of 104%. It also gave a t1/2 (Blood) of 2.7 h and an AUC/dose (Rattus norvegicus) of 438 ng·h/mL/mg/kg.

Work on `COC(=O)c1cc(COc2cnc(OC)cc2C=O)c2nccn2c1` yielded an Activity [1] of 16.4%.

`COc1cc(C=O)c(OCc2cnccc2-c2cn[nH]c2)cn1` gave an Activity [1] of 17.1%.

Compound `COc1cc(C=O)c(OCc2c(-c3cc[nH]n3)ccn3ccnc23)cn1` has an Activity [1] of 29.1%.

With `COc1cc(C=O)c(OCc2cccnc2-n2cccn2)cn1` the Activity [1] was 31.8%.

For `CC(C)n1nccc1-c1ncccc1COc1cncc(O)c1C=O`, the Activity [1] was 70.5%, the Activity [2] was 72.5% and the Activity (Homo sapiens) was 167%. The t1/2 (Blood) was 8.1 h and the AUC/dose (Rattus norvegicus) was 10887 ng·h/mL/mg/kg.

For `O=Cc1ccc(CO)o1`, the Activity [20] was “Active”.
